From ChEMBL document CHEMBL4118165, “Synthesis and kinetic evaluation of ethyl acrylate and vinyl sulfone derived inhibitors for human cysteine cathepsins” (Bioorg Med Chem Lett, 2018)

Key:
[1] = target: T1, Cathepsin K (Homo sapiens) (UniProt P43235); assay: Irreversible inhibition of human cathepsin K using Z-Leu-Arg-AMC as substrate assessed as ratio of Kinac/Ki after 10 to 80 mins by fluorimetric analysis
T1 sequence (whole entry): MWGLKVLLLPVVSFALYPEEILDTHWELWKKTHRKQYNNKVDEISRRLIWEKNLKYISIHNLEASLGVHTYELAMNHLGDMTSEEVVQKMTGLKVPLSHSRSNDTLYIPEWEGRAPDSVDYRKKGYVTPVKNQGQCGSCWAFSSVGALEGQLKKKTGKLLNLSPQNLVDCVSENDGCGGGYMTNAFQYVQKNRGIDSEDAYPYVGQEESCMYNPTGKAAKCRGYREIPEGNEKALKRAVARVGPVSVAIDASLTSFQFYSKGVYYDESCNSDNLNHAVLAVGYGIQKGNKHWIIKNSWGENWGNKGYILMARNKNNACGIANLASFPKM

[2] = target: Cathepsin B (Homo sapiens) (UniProt P07858); assay: Irreversible inhibition of human cathepsin B using Z-Arg-Arg-pNA as substrate by photometric analysis; conditions: TDE = time-dependent effect
How it was run: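 Human cathepsin B assayed photometrically at 405 nm, 37 °C, pH 6.0. […] Progress curves were fitted by non-linear regression to get kobs, and kinac/Ki was derived with correction for substrate competition ([S]/Km).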

[3] = target: Cathepsin S (Homo sapiens) (UniProt P25774); assay: Irreversible inhibition of human cathepsin S using Z-Phe-Arg-AMC as substrate by fluorimetric analysis; conditions: TDE = time-dependent effect
How it was run: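 Human cathepsin S monitored fluorimetrically (ex 360, em 440 nm) at 25 °C, pH 6.0. […] Progress curves were fitted non-linearly for kobs, and kinac/Ki was calculated including the [S]/Km competition term.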

[4] = target: Procathepsin L (Homo sapiens) (UniProt P07711); assay: Irreversible inhibition of human cathepsin L using Z-Phe-Arg-pNA as substrate assessed as ratio of Kinac/Ki after 10 to 80 mins by photometric analysis
[5] = target: T1, Cathepsin K (Homo sapiens); assay: Irreversible inhibition of human cathepsin K using Z-Leu-Arg-AMC as substrate by fluorimetric analysis; conditions: TDE = time-dependent effect
[6] = target: Cathepsin B (Homo sapiens) (UniProt P07858); assay: Irreversible inhibition of human cathepsin B using Z-Arg-Arg-pNA as substrate assessed as ratio of Kinac/Ki after 10 to 80 mins by photometric analysis
[7] = target: Cathepsin S (Homo sapiens) (UniProt P25774); assay: Irreversible inhibition of human cathepsin S using Z-Phe-Arg-AMC as substrate assessed as ratio of Kinac/Ki after 10 to 80 mins by fluorimetric analysis
[8] = target: Procathepsin L (Homo sapiens) (UniProt P07711); assay: Irreversible inhibition of human cathepsin L using Z-Phe-Arg-pNA as substrate by photometric analysis; conditions: TDE = time-dependent effect

Chain of Cathepsin S (Homo sapiens) (P25774 115-331 limits assumed): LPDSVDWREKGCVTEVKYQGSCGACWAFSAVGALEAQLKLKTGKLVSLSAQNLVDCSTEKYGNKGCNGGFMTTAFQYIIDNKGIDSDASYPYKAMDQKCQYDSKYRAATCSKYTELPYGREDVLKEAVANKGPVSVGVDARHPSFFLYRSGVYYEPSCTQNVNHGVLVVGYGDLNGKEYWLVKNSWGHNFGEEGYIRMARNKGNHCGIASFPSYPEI
Chain of Procathepsin L (Homo sapiens) (P07711 114-333 limits assumed): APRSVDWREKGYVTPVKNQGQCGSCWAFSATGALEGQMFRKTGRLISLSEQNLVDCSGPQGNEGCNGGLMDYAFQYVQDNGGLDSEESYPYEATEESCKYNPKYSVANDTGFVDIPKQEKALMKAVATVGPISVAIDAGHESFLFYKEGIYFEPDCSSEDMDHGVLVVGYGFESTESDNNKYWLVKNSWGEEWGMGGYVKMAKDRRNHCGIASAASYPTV

Compound | Ratio [1] [M⁻¹ s⁻¹] | inhibition [2] | inhibition [3] | Ratio [4] [M⁻¹ s⁻¹] | inhibition [5] | Ratio [6] [M⁻¹ s⁻¹] | Ratio [7] [M⁻¹ s⁻¹] | inhibition [8]
CC(C)(C)OC(=O)N[C@@H](Cc1ccccc1)C(=O)NC/C=C/S(=O)(=O)c1ccccc1 | 1320 | Tde | Tde | 5880 | Tde | 378 | 7960 | Tde
CCOC(=O)/C=C/CNC(=O)[C@H](Cc1ccccc1)NC(=O)OC(C)(C)C | 752 | Tde | Tde | 1120 | Tde | 3660 | 525 | Tde
CCOC(=O)/C=C/CNC(=O)[C@H](CC(C)C)NC(=O)CCNC(=O)OC(C)(C)C | 2890 | Tde | Tde | 554 | Tde | 248 | 2590 | Tde
CC(C)(C)OC(=O)NCCC(=O)N[C@@H](Cc1ccccc1)C(=O)NC/C=C/S(=O)(=O)c1ccccc1 | 2230 | Tde | Tde | 12800 | Tde | 214 | 13100 | Tde
CCOC(=O)/C=C/CNC(=O)[C@H](Cc1ccccc1)NC(=O)CCNC(=O)OC(C)(C)C | 759 | Tde | Tde | 3540 | Tde | 2660 | 879 | Tde
CCOC(=O)/C=C/CNC(=O)[C@H](CC(C)C)NC(=O)OC(C)(C)C | 11600 | Tde | Tde | 1280 | Tde | 3090 | 6600 | Tde

Further lines, results first:

Ratio [1] [M⁻¹ s⁻¹] | inhibition [2] | inhibition [3] | Ratio [4] [M⁻¹ s⁻¹] | inhibition [5] | Ratio [6] [M⁻¹ s⁻¹] | Ratio [7] [M⁻¹ s⁻¹] | inhibition [8] | Compound
12500 | Tde | Tde | 671 | Tde | 58.3 | 30600 | Tde | CC(C)C[C@H](NC(=O)CCNC(=O)OC(C)(C)C)C(=O)NC/C=C/S(=O)(=O)c1ccccc1
25.5 | Tde | Tde | 3310 | Tde | 150 | 11900 | Tde | CC(C)C[C@H](NC(=O)COCCOCCNC(=O)OC(C)(C)C)C(=O)NC/C=C/S(=O)(=O)c1ccccc1
297 | Tde | Tde | 652 | Tde | 348 | 557 | Tde | CCOC(=O)/C=C/CNC(=O)[C@H](Cc1ccccc1)NC(=O)COCCOCCNC(=O)OC(C)(C)C
18300 | Tde | Tde | 879 | Tde | 85.1 | 28400 | Tde | CC(C)C[C@H](NC(=O)OC(C)(C)C)C(=O)NC/C=C/S(=O)(=O)c1ccccc1
